Screening data: PubChem, Broad Institute
In the library only some 1.6% were active in any assay of this set; here they are far more common.
SR-BI uptake up: enhances SR-BI lipid uptake from DiI-HDL. CHO ldlA[mSR-BI] cells, DiI-HDL uptake fluorescence, 3 h; 100 = double the neutral-control signal. AID 504775. 320,000 compounds, 0.096% hits. activation, % at 12.5 µM;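 active = mean replicate activation of at least 60% and every replicate at or above 60%; inconclusive = mean or all-replicate condition met, but not both; inactive = mean below 60% and not all replicates reaching 60%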;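 also: 0% = median plate neutral-control signal and 100% = twice that signal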
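Test system: SR-BI-overexpressing, LDLR-lacking CHO cells; Also added: labelled HDL, 10 µg/mL; Measured by: bottom-read cell fluorescence after medium removal, ex 550/em 595 nm; Timing: 3 h uptake period with compound, 37 °C; Buffer or medium: F12, 0.5% BSA, 25 mM HEPES; Doses: single compound concentration, delivered by pin transfer.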
SR-BI HDL uptake: blocks mouse SR-BI lipid uptake from DiI-HDL | Q61009 | ldlA[mSR-BI] CHO cells, DiI-HDL uptake fluorescence, 3 h | inhibition, % at 12.5 µM | 320,000 compounds, 0.96% hits;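 active = mean replicate inhibition of at least 70% and a set share of replicates each scoring 70 or more; inconclusive = meets just one of the two criteria; inactive = fails both criteria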;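 also: 0% = median of neutral control wells and 100% = median of positive control wells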
PvdQ acylase: P. aeruginosa PvdQ acylase inhibition; purified PvdQ acylase, fluorescence plate reader; AID 488965; 340,000 compounds, 0.063% hits; inhibition, % at 10 µM; in the data active = inhibition above about 30%, passing the limit was not always enough; inconclusive = no clear call, values can overlap the other calls;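 also: 0% = vehicle neutral wells and 100% = reference inhibitor wells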
RAD54 inh: blocks human RAD54 Holliday junction branch migration | 360,000 compounds, 0.14% hits | inhibition, % at 10.4 µM | Q92698 | FAM/BHQ fluorescence | AID 602329;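 active = mean normalized replicate activity at least 40 and at least half of replicates scoring 40 or more; inconclusive = only one of the two criteria met; inactive = mean below 40 and under half of replicates reaching 40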;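 also: 0% = median of neutral control wells and 100% = median of positive control wells; inhibitors cause a drop in the FAM fluorescence signal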
S100A4 MyoIIA: inhibitors of human S100A4 binding to myosin IIA peptide. AID 652163. S100A4/TAMRA-MyoIIA peptide fluorescence polarization. 360,000 compounds, 0.14% hits. inhibition, % at 10.7 µM;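 active = mean inhibition of at least 70% across replicates, with every replicate also reaching that level; inconclusive = mean inhibition reaches 70% but some replicates fall short; inactive = mean inhibition below 70%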
Target sequence (P26447 whole entry, looked up): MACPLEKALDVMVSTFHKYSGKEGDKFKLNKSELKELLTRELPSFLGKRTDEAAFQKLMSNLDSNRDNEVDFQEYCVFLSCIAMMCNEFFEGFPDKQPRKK
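System – human S100A4 monomer protein, biochemical binding assay · Buffer or medium – Calcium-containing HEPES buffer, pH 7.2 · Timing – 5 min between mix addition and reading · Also added – TAMRA-labelled myosin IIA heavy-chain peptide probe, 5 nM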
dFosB activator: activators of mouse delta FosB homodimer; purified delta FosB, TAMRA-CDK5 oligo fluorescence polarization; percent of positive-control signal above neutral wells; activation, % at 25 µM; 340,000 compounds, 0.99% hits;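 active = mean activation above about 17%, with every replicate also reaching it, limit read from the data, passing the limit was not always enough; inconclusive = only one of the two conditions met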
Target sequence (P13346 whole entry, looked up): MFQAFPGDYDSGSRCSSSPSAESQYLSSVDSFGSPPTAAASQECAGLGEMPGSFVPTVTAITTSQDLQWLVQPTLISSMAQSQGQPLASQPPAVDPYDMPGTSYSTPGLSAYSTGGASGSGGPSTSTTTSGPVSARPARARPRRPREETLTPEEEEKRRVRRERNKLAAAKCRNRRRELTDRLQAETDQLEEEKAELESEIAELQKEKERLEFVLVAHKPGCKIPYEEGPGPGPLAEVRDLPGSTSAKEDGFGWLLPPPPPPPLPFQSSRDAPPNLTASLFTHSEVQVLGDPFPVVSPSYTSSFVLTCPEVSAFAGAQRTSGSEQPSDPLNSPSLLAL
Starred values were filed as active, the others as inactive; ? = inconclusive; nt = no result shown.

SMILES	SR-BI uptake up	SR-BI HDL uptake	PvdQ acylase	RAD54 inh	S100A4 MyoIIA	dFosB activator
Cc1cc(O)c(C2=Nc3ccccc3SC(c3ccc(Cl)cc3)C2)c(=O)o1 (centres undefined)	0.0	0.0	-11.8	nt	nt	-0.9
C#CCOCCOCCOCCNc1nc(N2CCN(C(=O)[C@H]([C@@H](C)CC)n3cc([C@@H](N)CC(C)C)nn3)CC2)nc(N2CCN(C(=O)[C@H](Cc3ccc(O)cc3)n3cc([C@@H](N)CC(C)C)nn3)CC2)n1	nt	nt	nt	nt	10.5	nt
COc1ccc(OC2C(=O)N(Cc3ccc(F)cc3)C2c2cc(OC)c(OC)c(OC)c2)cc1 (centres undefined)	7.0	-7.0	-4.5	nt	nt	-2.6
Cc1ccc(NCC(=O)c2ccccc2)cc1Cl	-10.8	10.8	-11.6	3.4	nt	-1.1
COc1ccc(/C(C)=N/NC(=O)c2ccncc2)cc1[N+](=O)[O-]	0.8	-0.8	-12.2	2.6	-0.8	-6.6
c1cncc(Nc2c3ccccc3nc3ccccc23)c1	-12.0	12.0	5.8	78.1*	5.6	30.1*
C[C@@H]1CN([C@H](C)CO)C(=O)c2cccc(NS(=O)(=O)c3ccc(F)cc3)c2O[C@H]1CN(C)Cc1ccncc1	nt	nt	nt	-10.4	15.8	nt
CCOC(=O)c1c(C)n(OCc2ccccc2)c2ccc3c(no[n+]3[O-])c12	-85.7	85.7*	-0.5	-5.7	nt	-0.3
COc1cccc(/C=N/NC(=O)c2nc(-c3ccccc3)cc(-c3ccccc3)n2)c1	-80.7	80.7*	-6.9	3.1	nt	-13.8
CO[C@@H]1CN(C)C(=O)c2ccc(NC(=O)C3CC3)cc2OC[C@H](C)N(C)C[C@H]1C	nt	nt	nt	9.7	7.1	nt
COc1ccc(/C=C/C(=O)OCC(=O)Nc2cc(S(=O)(=O)N(C)C)ccc2Cl)cc1	19.3	-19.3	-14.9	-0.5	-11.4	-6.2
CCCC#Cc1ccc2c(c1)O[C@H](CN(C)C(=O)Nc1ccc(OC)cc1)[C@@H](C)CN([C@@H](C)CO)S2(=O)=O	nt	nt	nt	0.4	-8.1	nt
COc1ccc(C(=O)Nc2ccc(NC(=O)c3cccc(F)c3)cn2)cc1	-75.6	75.5*	6.8	-13.3	-21.0	2.3
C[C@H](CO)N1C[C@H](C)[C@@H](CN(C)C(=O)C2CCCCC2)OCCCC[C@H](C)Oc2ccc(NC(=O)Nc3ccc4c(c3)OCO4)cc2C1=O	nt	nt	nt	-0.9	-8.2	nt
CNc1nc(-c2ccc3c(c2)CCN3C(=O)c2ccccc2F)cs1	-69.6	69.6	-2.4	nt	-1.8	-5.1
COc1ccccc1-c1cnn2c(NC3CCCC3)cc(C)nc12	-86.4	86.4*	-11.3	15.4	-0.4	-4.4
COCCCNC(=O)c1ccc(Cn2c(=O)c3ccccc3n(CC(=O)NCCc3ccc(OC)c(OC)c3)c2=O)cc1	-80.8	80.8*	4.4	7.1	-1.9	-1.7
CCc1nc(NCCCn2ccnc2)c2oc3ccccc3c2n1	-13.1	13.1	-2.8	-0.3	nt	-18.0
CC(=O)c1c(C)[nH]c(C(=O)OCC(=O)Nc2cccc(S(=O)(=O)N3CCCC3)c2)c1C	-45.3	45.3	-1.1	1.1	nt	-9.2
Cc1ccc(OCC(=O)Nc2ccc(C)c(S(=O)(=O)N3CCCCCC3)c2)c([N+](=O)[O-])n1	-73.5	73.5*	3.5	0.7	3.0	-7.7
C=CCN1CC(=O)N2C(c3ccccc3)c3[nH]c4ccccc4c3C[C@H]2C1=O (some centres undefined)	-78.1	78.1*	-5.2	-0.5	2.6	-0.1
O=C(Nc1nc(-c2ccncc2)cs1)c1ccc(S(=O)(=O)N2CCOCC2)cc1	1.2	-1.2	-14.2	nt	nt	-14.3
COc1cccc(/C=C2/Sc3ccc(C(=O)NCCN4CCCC4)cc3NC2=O)c1	10.6	-10.6	4.7	40.5	0.9	36.1*
CN(C)C(=O)c1ccc(-c2ccc([C@@H]3[C@@H](CO)N4CCCCN(CC5CC5)C[C@@H]34)cc2)cc1	nt	nt	nt	-5.1	108.9*	nt
O=C(Nc1ccccc1)Nc1cc(Cl)cc(Cl)c1	-43.7	43.7	-15.5	6.3	nt	-1.7
SMILES	SR-BI uptake up	SR-BI HDL uptake	PvdQ acylase	RAD54 inh	S100A4 MyoIIA	dFosB activator
CC(=O)Nc1ccc(NC(=O)c2cc(-c3cc(C)cc(C)c3O)n[nH]2)cc1	nt	nt	-19.3	-15.0	-7.3	22.1*
O=C(C[C@@H]1CC[C@H]2[C@@H](COC[C@H](O)CN2C(=O)Nc2cc(Cl)cc(Cl)c2)O1)NCC1CC1	nt	nt	nt	-3.9	2.4	nt
CN(C)c1ccc(/C=C/c2ccc3c4ccccc4ccc3[n+]2-c2ccccc2)cc1	?	-61.8	4.4	74.1*	155.8*	112.5*
COc1ccc(C2CC(c3c(O)cc(C)oc3=O)=NCCS2)c(OC)c1 (centres undefined)	-30.1	78.2*	-15.4	-16.6	1.2	-18.6
NCCCCCNC(=O)[C@@H]1C[C@@H]2C(=O)N[C@@H](Cc3ccccc3)C(=O)N2[C@@H]1c1ccc(O)cc1	nt	nt	nt	-11.2	2.6	nt
COc1cc(C(=O)Nc2ccc(Nc3ccccc3)cc2)cc(OC)c1OC	-79.4	79.4*	-12.1	-2.5	7.6	-6.0
CCN1CCN(CCNC(=O)c2ccc3c(c2)N(Cc2ccc(F)cc2)C(=O)/C(=C/c2ccccc2)S3)CC1	nt	nt	-7.4	66.4*	-0.5	-421.5
COc1ccc(/C=N/Nc2cc(C)nc(-n3nc(C)cc3C)n2)c(OC)c1	-79.1	79.1*	9.3	nt	9.7	-11.4
CN1C(=O)c2cc(NS(C)(=O)=O)ccc2OC[C@H]2O[C@H](CC(=O)NCc3ccc(-c4ccccc4)cc3)CC[C@@H]21	nt	nt	nt	-7.0	nt	nt
CO[C@@H]1CN(C)C(=O)c2cc(NC(=O)NC3CCCCC3)ccc2OC[C@H](C)N(C(C)=O)C[C@@H]1C	nt	nt	nt	-4.0	11.0	nt
CN1CC(=O)N2C(c3cccc([N+](=O)[O-])c3)c3[nH]c4ccccc4c3C[C@H]2C1=O (some centres undefined)	-80.3	80.3*	-12.1	-11.3	2.6	1.1
c1ccc(CN2CCN(c3nc(NCc4ccco4)c4ccccc4n3)CC2)cc1	-22.3	22.3	-5.9	12.6	nt	27.9*
CC(/C=C/c1ccc(N(C)C)cc1)=N/N=C1/NC(=O)CC(C(=O)Nc2ccc(Cl)cc2)S1 (centres undefined)	-31.9	31.9	2.9	4.0	-14.8	1.9
CCOC(=O)/C(=N/Nc1ccccc1)c1csc(Nc2ccccc2)n1	-95.1	95.1*	-4.9	-1.0	nt	-4.9
O=C(CC(=O)Nc1cccc(F)c1)Nc1cccc(F)c1	19.7	-19.7	-6.6	-13.5	-13.9	-2.1
CNC[C@H]1Oc2cc(C#CC3(O)CCCC3)ccc2S(=O)(=O)N([C@H](C)CO)C[C@H]1C	nt	nt	nt	17.9	-4.9	nt
CCOC(=O)N1CCN(C(=O)Nc2cccc3ccccc23)CC1	-6.5	6.5	-4.3	nt	-4.9	2.0
Oc1ccccc1/C=N/NC(=S)NC1CC2CCC1C2 (centres undefined)	-76.1	76.1*	-11.1	-2.2	4.8	-14.1
COc1ccc(S(=O)(=O)Nc2ccc3c(c2)C(=O)N([C@@H](C)CO)C[C@@H](C)[C@H](CN(C)Cc2ccncc2)O3)cc1	nt	nt	nt	2.7	-5.3	nt
Nc1nonc1-n1nnc(C(=O)N/N=C/C=C/c2ccccc2)c1CSC1=NCCS1	nt	nt	nt	-1.2	-4.1	nt
CCOc1cc(NC(=S)Nc2ccccc2)c(OCC)cc1NC(=O)c1ccccc1	-80.5	80.5*	9.4	-0.7	nt	-5.9
